Reference: ChEMBL document CHEMBL2150980 (Eur J Med Chem, 2012)

Experiments:
Format in all cases: functional, tissue-based
[1] = target: T1, Adrenergic receptor alpha-2 (Rattus norvegicus, UniProt P22086+P19328+P22909); assay: Antagonist activity at alpha2 adrenoceptor in Sprague-Dawley rat prostatic vas deferens assessed as suppression of clonidine-mediated inhibition of twitch response after 30 mins
T1 sequence (P22086 whole entry): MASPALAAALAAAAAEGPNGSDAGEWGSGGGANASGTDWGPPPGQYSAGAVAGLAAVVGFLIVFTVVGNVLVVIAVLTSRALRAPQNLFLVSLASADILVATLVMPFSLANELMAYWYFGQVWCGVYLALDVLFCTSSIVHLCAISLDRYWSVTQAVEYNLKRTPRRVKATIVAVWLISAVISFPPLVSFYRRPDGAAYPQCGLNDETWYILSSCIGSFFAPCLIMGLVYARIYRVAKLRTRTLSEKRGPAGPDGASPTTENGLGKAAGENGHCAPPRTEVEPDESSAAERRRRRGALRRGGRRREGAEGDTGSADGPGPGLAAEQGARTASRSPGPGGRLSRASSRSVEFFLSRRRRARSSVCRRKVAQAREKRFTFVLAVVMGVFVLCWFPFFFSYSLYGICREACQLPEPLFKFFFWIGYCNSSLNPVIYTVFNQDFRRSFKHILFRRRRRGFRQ
T1 sequence (P19328 whole entry): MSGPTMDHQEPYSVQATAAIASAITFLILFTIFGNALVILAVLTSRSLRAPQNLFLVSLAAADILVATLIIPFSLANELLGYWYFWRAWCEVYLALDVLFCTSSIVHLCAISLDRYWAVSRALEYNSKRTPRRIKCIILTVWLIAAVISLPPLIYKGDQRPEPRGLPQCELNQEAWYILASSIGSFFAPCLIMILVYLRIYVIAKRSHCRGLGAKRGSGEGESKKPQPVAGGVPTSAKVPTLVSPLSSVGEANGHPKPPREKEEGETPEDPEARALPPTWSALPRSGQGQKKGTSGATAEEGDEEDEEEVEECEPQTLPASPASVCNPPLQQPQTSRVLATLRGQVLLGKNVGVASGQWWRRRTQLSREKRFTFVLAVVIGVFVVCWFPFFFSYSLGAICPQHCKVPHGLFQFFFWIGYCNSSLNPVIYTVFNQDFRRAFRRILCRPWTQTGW
T1 sequence (P22909 whole entry): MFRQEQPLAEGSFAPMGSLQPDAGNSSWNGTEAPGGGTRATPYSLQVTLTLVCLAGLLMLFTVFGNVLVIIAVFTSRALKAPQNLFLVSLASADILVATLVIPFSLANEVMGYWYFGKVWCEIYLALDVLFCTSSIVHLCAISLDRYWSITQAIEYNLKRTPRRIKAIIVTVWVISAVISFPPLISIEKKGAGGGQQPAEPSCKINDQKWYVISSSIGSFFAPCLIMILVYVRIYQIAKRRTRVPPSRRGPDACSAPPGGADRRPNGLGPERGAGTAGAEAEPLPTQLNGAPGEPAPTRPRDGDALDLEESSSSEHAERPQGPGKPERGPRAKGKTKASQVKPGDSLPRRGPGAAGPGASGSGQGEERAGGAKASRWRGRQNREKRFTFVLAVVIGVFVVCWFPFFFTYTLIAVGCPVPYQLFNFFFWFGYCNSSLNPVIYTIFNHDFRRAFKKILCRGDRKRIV
Method in brief: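 Prostatic vas deferens segments (1.5–2 cm) in Krebs at 37 °C, field-stimulated at 0.1 Hz with 3 ms square pulses, 20–40 V. Equilibrated 1 h at 0.35 g resting tension.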

[2] = target: T2, Alpha-1D adrenergic receptor (Rattus norvegicus, UniProt P23944); assay: Antagonist activity at alpha1D adrenoceptor in Sprague-Dawley rat thoracic aorta assessed as inhibition of noradrenaline-induced contractions after 30 mins; details: read-out: pA2 (converted)
T2 sequence (P23944 whole entry): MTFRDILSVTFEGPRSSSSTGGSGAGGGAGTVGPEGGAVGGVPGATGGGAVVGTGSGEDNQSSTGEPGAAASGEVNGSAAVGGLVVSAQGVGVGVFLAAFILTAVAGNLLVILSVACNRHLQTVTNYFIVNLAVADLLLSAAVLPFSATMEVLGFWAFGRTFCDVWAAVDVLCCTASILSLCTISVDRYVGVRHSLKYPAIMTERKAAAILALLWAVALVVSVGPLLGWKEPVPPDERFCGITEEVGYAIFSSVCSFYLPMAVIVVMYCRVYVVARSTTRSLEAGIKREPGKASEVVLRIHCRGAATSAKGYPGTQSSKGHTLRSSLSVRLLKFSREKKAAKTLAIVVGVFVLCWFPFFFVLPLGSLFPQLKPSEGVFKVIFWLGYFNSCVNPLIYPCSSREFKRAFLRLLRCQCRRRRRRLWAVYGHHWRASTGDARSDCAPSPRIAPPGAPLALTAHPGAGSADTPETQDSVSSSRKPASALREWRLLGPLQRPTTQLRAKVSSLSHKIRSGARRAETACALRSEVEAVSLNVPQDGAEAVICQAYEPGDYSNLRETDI

[3] = target: T3, Alpha-1A adrenergic receptor (Cavia porcellus) (UniProt Q9WU25); assay: Inverse agonist activity at alpha1A adrenoceptor in guinea pig thoracic aorta assessed as inhibition of ca2+-induced IRT at 10 nM after 30 mins
T3 sequence (whole entry): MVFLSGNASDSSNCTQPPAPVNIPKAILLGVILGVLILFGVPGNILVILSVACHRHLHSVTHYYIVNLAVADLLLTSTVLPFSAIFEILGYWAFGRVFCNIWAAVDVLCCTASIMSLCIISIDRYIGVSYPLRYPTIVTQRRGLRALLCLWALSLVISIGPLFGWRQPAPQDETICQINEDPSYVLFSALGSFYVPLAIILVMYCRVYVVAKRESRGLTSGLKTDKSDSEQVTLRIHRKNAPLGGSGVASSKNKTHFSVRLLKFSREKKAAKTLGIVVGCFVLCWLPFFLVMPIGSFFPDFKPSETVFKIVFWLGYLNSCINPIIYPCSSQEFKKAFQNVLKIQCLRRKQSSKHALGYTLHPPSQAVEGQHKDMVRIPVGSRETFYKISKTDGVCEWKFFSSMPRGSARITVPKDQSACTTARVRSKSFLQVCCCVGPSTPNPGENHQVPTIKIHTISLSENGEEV
Method in brief: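 Tissue in Krebs equilibrated 1 h at 1 g, then given a single (−)-noradrenaline dose. Washed 1 h in Ca2+-free Krebs with 0.1 mM EDTA, with agonist reapplied until no contraction (internal Ca2+ stores depleted). Antagonist 10 nM for 30 min, then Ca2+ 1.8 mM added. Result is % decrease versus IRT without any agent; mean ± SE, 4–7 experiments.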

Row | pA2 [1] | Kb [2] | inhibition [3] | SMILES
1 | < 5 | 51.3 nM | 100% | COc1cccc(OC)c1OCCNC[C@H]1COc2cccc(O)c2O1.Cl
2 | 6.23 | 11.7 nM | 60% | COc1cccc(OC)c1OCCNC[C@H]1COc2cccc(OC)c2O1.Cl
3 | 6.02 | 3.02 nM | 80% | COc1cccc(OC)c1OCCNC[C@H]1COc2cccc(Cl)c2O1.Cl
4 | 5.67 | 5.75 nM | 79% | COc1cccc(OC)c1OCCNC[C@H]1COc2c(OC)cccc2O1.Cl
5 | 6.26 | 9.33 nM | 100% | COc1cccc(OC)c1OCCNC[C@H]1COc2cccc(F)c2O1.Cl
